Experimental findings from ChEMBL document CHEMBL1122388, “beta 1-selective adrenoceptor antagonists. 2. 4-ether-linked phenoxypropanolamines” (J Med Chem, 1983) are described below.

Molecules are shown by their SMILES.

For assay [1], the target named is Adrenergic receptor beta (Rattus norvegicus) (UniProt P18090+P10608+P26255). The assay can be described thus: Beta agonistic activity as the dose required to increase heart rate by 30 beats/min in anesthetized rats upon intravenous administration. It is filed as functional, organism-based. In short, it runs like this:
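Rats anesthetized with pentobarbitone sodium (75 mg/kg ip), reserpine-pretreated (5 mg/kg ip) 20-24 h earlier. Single doses of test compound given into tail vein, up to 20 animals depending on activity; blood pressure and heart rate recorded. ED30 (dose raising heart rate 30 beats/min) with 95% confidence limits from log dose-response linear regression.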

Assay [2] addresses Beta-1 adrenergic receptor (Rattus norvegicus) (UniProt P18090). The assay can be described thus: Compound was tested for beta-1 adrenergic receptor blocking activity as the dose required to inhibit 50% of tachycardia in anesthetized rats. It is filed as functional. In short, it runs like this: (§1)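 Isoprenaline (0.1 µg/kg) and test compound in saline given into right femoral vein; blood pressure from left carotid artery, heart rate by tachograph triggered from arterial pulse. Test compound injected 5 min after isoprenaline, cumulative doses up to, in most cases, 2 mg/kg. Six rats per compound; ED50 with 95% confidence limits from log dose-response linear regression.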

Assay [3] concerns the target Beta-2 adrenergic receptor (Rattus norvegicus) (UniProt P10608). Kind of assay: Beta-2 adrenergic receptor antagonist activity as the dose required to inhibit 50% of vasodepressor response in anesthetized rats.
Assay [4] concerns the target Beta-1 adrenergic receptor (Rattus norvegicus) (UniProt P18090). Kind of assay: Beta-1 adrenoceptor blocking activity as the dose required to inhibit 50% of tachycardia in anesthetized rats. It is filed as functional. The method, boiled down:
as §1

By ED50 is commonly meant the dose that gives a 50% effect, or the effect in half of the subjects. Higher therefore signals a need for a large dose.

Beta-2 adrenergic receptor (Rattus norvegicus), sequence (P10608 whole entry, looked up): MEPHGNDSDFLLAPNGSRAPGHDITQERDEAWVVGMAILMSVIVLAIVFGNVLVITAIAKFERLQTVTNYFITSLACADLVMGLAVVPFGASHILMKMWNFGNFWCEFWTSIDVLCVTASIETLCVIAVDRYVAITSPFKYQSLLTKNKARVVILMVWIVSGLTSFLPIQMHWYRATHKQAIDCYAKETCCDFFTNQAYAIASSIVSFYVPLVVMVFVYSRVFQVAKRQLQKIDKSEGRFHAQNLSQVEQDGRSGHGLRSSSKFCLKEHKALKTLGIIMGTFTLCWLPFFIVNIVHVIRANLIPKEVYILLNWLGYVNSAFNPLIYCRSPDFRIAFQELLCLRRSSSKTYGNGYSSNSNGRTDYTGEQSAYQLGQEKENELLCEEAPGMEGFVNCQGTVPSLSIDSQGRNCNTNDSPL
Beta-1 adrenergic receptor (Rattus norvegicus), sequence (P18090 whole entry, looked up): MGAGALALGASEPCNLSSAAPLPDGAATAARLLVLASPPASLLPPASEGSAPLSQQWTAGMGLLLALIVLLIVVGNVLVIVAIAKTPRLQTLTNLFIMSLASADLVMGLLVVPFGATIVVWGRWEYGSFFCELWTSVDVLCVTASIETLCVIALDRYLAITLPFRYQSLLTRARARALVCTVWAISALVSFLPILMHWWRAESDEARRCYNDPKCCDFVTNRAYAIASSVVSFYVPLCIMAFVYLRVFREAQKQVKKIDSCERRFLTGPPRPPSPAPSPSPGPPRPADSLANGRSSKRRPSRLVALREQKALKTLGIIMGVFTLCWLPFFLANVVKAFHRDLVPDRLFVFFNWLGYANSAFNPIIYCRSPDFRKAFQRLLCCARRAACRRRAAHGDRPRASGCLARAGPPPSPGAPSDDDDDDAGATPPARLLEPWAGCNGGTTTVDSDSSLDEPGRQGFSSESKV

Turning to `CC(C)NCC(O)COc1ccc(CCOCCOc2ccccc2)cc1` (centres undefined), the ED30 in assay [1] is > 1 mg/kg. Also, the ED50 in assay [2] came to 0.068 mg/kg; in assay [3] it was 0.924 mg/kg.
`CC(C)NCC(O)COc1ccc(OCCOCCOc2ccccc2)cc1` (centres undefined) displayed an ED30 in assay [1] of 0.017 mg/kg. For the same compound, the median effective dose (ED50) in assay [4] was 0.041 mg/kg; in assay [3] it was > 5 mg/kg.
Taken in the same sequence, the figures for `CSc1ccc(CCOCCOc2ccc(OCC(O)CNC(C)C)cc2)cc1` (centres undefined) were 0.042 mg/kg, 0.174 mg/kg and > 2 mg/kg.
With `CC(C)NCC(O)COc1ccc(CC(N)=O)cc1` (centres undefined), the ED30 in assay [1] was > 1 mg/kg. Besides, it took a dose of 0.091 mg/kg to reach the 50% effect level in assay [4] (ED50).
`CC(C)NCC(O)COc1ccc(OCCOCCc2ccc(F)cc2)cc1` (centres undefined) returned an ED30 in assay [1] of 0.037 mg/kg. Moreover, the 50% effective dose (ED50) was 0.003 mg/kg in assay [4] and > 2 mg/kg in assay [3].
Taken in the same sequence, the figures for `CC(C)(C)NCC(O)COc1ccc(OCCOCCc2ccccc2)cc1` (centres undefined) were 0.022 mg/kg, 0.018 mg/kg and 0.979 mg/kg.
Taken in the same sequence, the figures for `CC(C)NCC(O)COc1ccc(OCCOCCc2ccc(Cl)cc2)cc1` (centres undefined) were 0.032 mg/kg, 0.627 mg/kg and > 2 mg/kg.
In assay [1], `Cc1ccc(CCOCCOc2ccc(OCC(O)CNC(C)C)cc2)cc1` (centres undefined) showed an ED30 of 0.022 mg/kg. Besides, the ED50 was 0.066 mg/kg in assay [4] and > 2 mg/kg in assay [3].
The like results for `CC(C)NCC(O)COc1ccc(OCCOCCOc2ccc(OCC(O)CNC(C)C)cc2)cc1` (centres undefined) were, in that order, 0.005 mg/kg, 0.052 mg/kg and > 10 mg/kg.
`CC(C)NCC(O)COc1ccc(CCOCCc2ccccc2)cc1` (centres undefined): the ED30 in assay [1] was > 1 mg/kg. In addition, the 50% effective dose (ED50) is 0.163 mg/kg in assay [2] and > 2 mg/kg in assay [3].
Regarding `CC(=O)Nc1ccc(CCOCCOc2ccc(OCC(O)CNC(C)C)cc2)cc1` (centres undefined), the ED30 in assay [1] is 0.029 mg/kg. The ED50 in assay [4] and in assay [3] was > 2 mg/kg in each case.
Consider `CC(C)NC[C@H](O)COc1ccc(OCCOCCc2ccc(F)cc2)cc1` (stereo in doubt; 14b), for which the ED30 in assay [1] was > 1 mg/kg. Also, the median effective dose (ED50) in assay [4] and in assay [3] was > 2 mg/kg in each case.
With `CC(C)NCC(O)COc1ccc(OCCOCCc2ccccc2)cc1` (centres undefined), in assay [1], the ED30 was determined as 0.02 mg/kg. Besides, the ED50 in assay [4] was 0.015 mg/kg; in assay [3] it was > 50 mg/kg.
Regarding `CC(C)NC[C@H](O)COc1ccc(OCCOCCc2ccc(F)cc2)cc1` (stereo in doubt; 14a), the ED30 in assay [1] was 0.019 mg/kg. Besides, the values for the ED50 in assay [4] and in assay [3] were 0.004 mg/kg and > 2 mg/kg, respectively.
Taken in the same sequence, the figures for `Cc1cc(OCCOCCc2ccccc2)ccc1OCC(O)CNC(C)C` (centres undefined) were 0.057 mg/kg, 0.572 mg/kg and > 2 mg/kg.
The like results for `CC(C)NCC(O)COc1ccc(OCCOCCc2ccc(F)cc2)c(F)c1` (centres undefined) were, in that order, > 1 mg/kg, 0.001 mg/kg and > 2 mg/kg.
The like results for `CC(C)NCC(O)COc1ccc(OCCOCCc2ccc(C#N)cc2)cc1` (centres undefined) were, in that order, 0.032 mg/kg, 0.654 mg/kg and > 2 mg/kg.
With `CC(C)NCC(O)COc1ccc(OCCOCCc2ccccc2)cc1Cl` (centres undefined), the ED30 in assay [1] came to 0.016 mg/kg. The results for the 50% effective dose (ED50) in assay [4] and in assay [3] were 0.025 mg/kg and 0.834 mg/kg, respectively.
`CC(C)NCC(O)COc1ccc(OCCOCCc2ccc(F)cc2)cc1F` (centres undefined): the ED30 in assay [1] is 0.045 mg/kg. Besides, the median effective dose (ED50) in assay [4] was 0.001 mg/kg; in assay [3] it was > 2 mg/kg.
Taken in the same sequence, the figures for `COc1ccc(CCOCCOc2ccc(OCC(O)CNC(C)C)cc2)cc1` (centres undefined) were 0.009 mg/kg, 0.344 mg/kg and > 2 mg/kg.
As to `COCCc1ccc(OCC(O)CNC(C)C)cc1` (centres undefined), in assay [1], the ED30 was > 1 mg/kg. Besides, in assay [4], it took a dose of 0.25 mg/kg to reach the 50% effect level (ED50).
Regarding `CC(C)(C)NCC(O)COc1ccc(OCCOCCc2ccc(F)cc2)cc1` (centres undefined), in assay [1], the ED30 amounted to 0.024 mg/kg. The 50% effective dose (ED50) in assay [4] was 0.002 mg/kg; in assay [3] it was > 2 mg/kg.
